Some results are limits rather than exact numbers.

The test system of assay [1] is RAW264.7. In words: Antiinflammatory activity in mouse RAW264.7 cells assessed as inhibition of LPS-induced nitric oxide production preincubated for 1 hr followed by LPS challenge for 24 hrs by Griess assay. In kind it is functional, cell-based. The method in brief:
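RAW 264.7 cells plated at 2 × 10^5 cells/mL and incubated overnight. Compound given at 15, 30 or 60 μM for 1 h, then LPS 10 ng/mL for 24 h. Nitrite in the medium measured by Griess reagent (10 min, room temperature, A540) against a NaNO2 standard. L-NIL 20 μM as positive control; IC50 derived; three independent experiments.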
Background: Nitrite, measured by Griess reagent, commonly stands in for NO production.

Assay [2] deals with RAW264.7. The experiment in a line: Antiinflammatory activity in mouse RAW264.7 cells assessed as inhibition of LPS-induced PGE2 production preincubated for 1 hr followed by LPS challenge for 24 hrs by ELISA method. The assay is classed as functional, cell-based. In short, it runs like this: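 RAW 264.7 cells in DMEM with 10% FBS, plated at 2 × 10^5 cells/mL and incubated overnight. Pretreated with compound (15, 30 or 60 μM) for 1 h, then LPS 10 ng/mL for 24 h. PGE2 measured by competitive colorimetric ELISA, TNF-α and IL-6 by ELISA, in diluted medium. NS-398 3 μM as positive control for PGE2. Mean ± SD, three independent experiments; IC50 given for PGE2.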
On the technique in general: An ELISA detects its analyte on a solid surface through an enzyme-linked reagent.

The subject of assay [3] is Rattus norvegicus. In words: Antiinflammatory activity in Sprague-Dawley rat assessed as inhibition of croton oil-induced ear edema at 100 mg/kg, po administered 1 hr before croton oil challenge measured after 3 hrs post challenge. The assay is classed as functional. The method in brief: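 Croton-oil ear edema in male SD rats: ibuprofen 100 mg/kg p.o. given as reference. Croton oil (5% in 100 μL acetone) applied to the right ear, acetone to the left. Thickness of 6 mm ear punches measured 3 h after application; seven rats per group.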

In assay [4] the test system is Rattus norvegicus. The experiment in a line: Antiinflammatory activity in Sprague-Dawley rat assessed as reduction in carrageenan induced paw edema at 100 mg/kg, po administered 1 hr before carrageenan challenge measured at 3 hrs post challenge. In kind it is functional. In short, it runs like this:
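Carrageenan paw edema in SD rats: ibuprofen 100 mg/kg p.o. as reference. Carrageenan (1% in saline, 0.1 mL) injected into the right hind paw. Volume measured by plethysmometer at 1, 3 and 5 h; seven rats per group.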
In general terms: The carrageenan paw model is a standard test of acute inflammation.

Regarding `Cc1cc(=O)c2c(O)cc(O)c([C@@H]3O[C@H](CO)[C@@H](O)[C@H](O)[C@H]3O)c2o1`, the IC50 – broadly, the midpoint of a concentration-inhibition curve – is greater than 60 µM in the assay on RAW264.7 [1] and 46 µM with RAW264.7 [2].

With `CC(C)Cc1ccc(C(C)C(=O)O)cc1` (centres undefined) [IBUPROFEN], the inhibition in vivo – broadly, how much of the control response was suppressed – at 100 mg/kg in the assay with Rattus norvegicus [3] was found to be 78.2%; with Rattus norvegicus [4], 68%.

(Values after ChEMBL document CHEMBL4477178, “Biflorin, Isolated from the Flower Buds of Syzygium aromaticum L., Suppresses LPS-Induced Inflammatory Mediators via STAT1 Inactivation in Macrophages and Protects Mice from Endotoxin Shock” (J Nat Prod, 2016).)
